Rows were chosen to be rich in hits. Some 3.5% of all compounds tested hit in one or more screens of this group.
MrgX1 ag – human MrgX1 receptor agonism, primary screen; AID 588627; 310,000 compounds, 0.44% hits; B-score at 10 µM; MrgX1-HEK293 cells, Fluo-4 calcium fluorescence, agonist mode; active compounds read high;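 active = calcium response B-score plate-corrected fluorescence ratio at least 3 library SD, with starting fluorescence B-score inside 5 SD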
Target sequence (Q96LB2 whole entry, looked up): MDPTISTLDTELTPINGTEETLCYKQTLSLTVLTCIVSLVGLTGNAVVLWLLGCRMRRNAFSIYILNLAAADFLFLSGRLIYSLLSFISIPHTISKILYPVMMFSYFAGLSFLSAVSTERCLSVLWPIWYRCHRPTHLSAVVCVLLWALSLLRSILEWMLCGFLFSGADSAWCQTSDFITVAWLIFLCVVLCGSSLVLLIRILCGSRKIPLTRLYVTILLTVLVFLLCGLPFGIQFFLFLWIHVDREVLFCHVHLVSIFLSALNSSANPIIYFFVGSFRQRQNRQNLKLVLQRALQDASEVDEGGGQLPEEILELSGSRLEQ
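System: HEK293 cells stably expressing human MrgX1 receptor; Dosing: test compound in the initial addition of three; Schedule: overnight plating, then 30 min 37 °C plus 30 min room-temperature dye loading; Detection: kinetic calcium dye fluorescence, Fluo-4 NW; Controls: per-plate positive and negative controls for Z′ factor.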
MrgX1 allo act – allosterically activates human MrgX1 receptor signaling; AID 588675; MrgX1-HEK293, Fluo-4 calcium flux, FDSS; active compounds read high; Q96LB2; B-score at 10 µM; 310,000 compounds, 0.63% hits;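 active = plate-corrected calcium response at least 3 library SD above typical, normal starting fluorescence, not activating the receptor alone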;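 note: compound read alongside a low EC10 to EC30 dose of BAM8-22 agonist; peak minus trough fluorescence over baseline measured at the second addition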
MrgX1 antagonist – blocks BAM8-22 activation of human MrgX1 receptor; B-score at 10 µM; Q96LB2; MRGX1-HEK293 calcium flux, Fluo-4, BAM8-22 antagonism; active compounds read low; 310,000 compounds, 1.3% hits; AID 588676;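 active = calcium-response B-score plate-corrected more than 3 library SD below zero, starting fluorescence within 5 deviations, no agonist response on first addition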;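 note: peak minus trough fluorescence over baseline after final BAM8-22 challenge near maximal dose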
RGS4 act – RGS4 potentiation or activation | HEK293 M3R/inducible RGS4, carbachol calcium flux Fluo4; active compounds read low | B-score at 10 µM | 310,000 compounds, 0.92% hits | AID 463111;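 active = B-score of the integrated calcium signal more than 4 SD below the library mean, with starting fluorescence not abnormally high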;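 note: negative B-score means reduced calcium response which marks RGS4 activation or potentiation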
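System: HEK293 FlpIn-TREx cells, stable M3R, doxycycline-inducible RGS4. Timing: overnight RGS4 induction, 30 min dye load 37 °C, 20 min compound RT. Also added: carbachol, ECmax concentration. Measured by: Fluo4 fluorescence kinetic imaging of calcium. Evaluation: integrated calcium ratio converted to B score.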
RGS4 block – human RGS4 inhibition. HEK293 M3R/RGS4 inducible, Fluo-4 calcium flux; active compounds read high; triggered by carbachol at its EC20. B-score at 10 µM. 310,000 compounds, 0.45% hits. AID 463165;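 active = B-score, a plate-corrected calcium signal, over three deviations above library mean, with baseline fluorescence within five deviations of library mean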;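 note: RGS4 expression induced by doxycycline in cells with stable M3 receptor; B-score is computed from the integrated fluorescence ratio over baseline after carbachol; higher B-score means a larger calcium signal and so more RGS4 inhibition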
Target sequence (P49798 whole entry, looked up): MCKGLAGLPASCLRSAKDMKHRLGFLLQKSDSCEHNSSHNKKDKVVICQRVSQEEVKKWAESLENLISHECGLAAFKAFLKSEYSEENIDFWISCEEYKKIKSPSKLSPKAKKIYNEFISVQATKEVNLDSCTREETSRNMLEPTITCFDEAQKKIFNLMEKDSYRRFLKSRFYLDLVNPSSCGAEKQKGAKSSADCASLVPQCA
Numbers without * were called inactive; i = inactive; / = no result shown.

SMILES | MrgX1 ag | MrgX1 allo act | MrgX1 antagonist | RGS4 act | RGS4 block
Cc1c(C(=O)NCCCN2CCOCC2)sc2nc(-c3ccccc3)cn12 | i | i | -7.3* | i | i
CC1=C/C(=N\NC(=S)Nc2cccnc2)CC(C)(C)C1 | / | / | / | i | i
O=C(CSc1nnc(CCc2ccccc2)n1-c1ccc(Cl)cc1)NCc1ccccc1 | i | i | -4.8* | i | i
CCCc1nc(SCC(=O)N2CCC(Cc3ccccc3)CC2)c2c(=O)n(C)c(=O)n(C)c2n1 | i | i | i | -7.3* | i
O=[N+]([O-])c1ccc(N=Cc2ccc(Br)c([N+](=O)[O-])c2)cc1 | 34* | i | i | i | i
O=C(/C=C/c1ccco1)Nc1ccc2c(c1)OCCO2 | i | i | i | i | i
CCOc1cc(CNc2ncn[nH]2)ccc1OCC(=O)NC(C)(C)C | i | i | i | i | i
c1coc(C2Nc3cccc4cccc(c34)N2)c1 | i | i | i | i | 7.2*
CN(C)c1ccc(/C=C2\N=C(c3ccc(Cl)c([N+](=O)[O-])c3)NC2=O)cc1 | i | i | -6.9* | i | i
CCOC(=O)NN1C(=O)c2ccccc2NC1c1ccccc1 (configuration not stated) | i | i | -4.5* | i | i
Cc1nn(-c2ccccc2)c(C)c1/C=N/NC(=O)c1cc(-c2ccc(Cl)s2)[nH]n1 | i | i | i | -7.8* | i
NS(=O)(=O)c1ccc(CCNCc2ccccc2OCc2ccc(Cl)cc2)cc1 | i | i | -7.2* | i | i
O=[N+]([O-])c1ccc(CSc2nnc(SCc3ccccc3)s2)cc1 | i | i | i | -8.3* | i
Cc1cc(C(=O)NNc2ccccc2F)no1 | i | i | i | -7.7* | i
Cn1c2ccc(F)cc2c2nnc(SCCN3CCCCC3)nc21 | / | / | / | i | i
CCCCOc1ccc(C(=O)NNC(=S)NC(=O)CC)cc1 | i | i | i | i | i
CCn1ncc(/C=C/C(=O)NCc2cn(C)nc2C)c1C | i | i | -4.8* | i | i
O=C(C[n+]1cc(-c2ccc(Cl)cc2)n2c1CCCCC2)c1ccccc1 | i | i | i | i | i
CC(OC(=O)CCc1nc2ccccc2[nH]c1=O)c1ccccc1 (configuration not stated) | i | i | i | i | i
CCCCCCn1nc(C(=O)OCC(=O)c2c(N)n(C)c(=O)n(C)c2=O)c2ccccc2c1=O | i | i | i | -8.7* | i
O=C(Nn1cnc2ccccc2c1=O)C1CCCCC1 | i | i | -7.5* | i | i
Cc1cccc(-n2ncc3c(NC(C)C)ncnc32)c1 | i | i | i | i | i
O=C(COC(=O)/C=C/c1ccc(C(F)(F)F)cc1)NC1CCS(=O)(=O)C1 (configuration not stated) | i | i | i | i | i
CCN1CCN(c2ncc(C(=O)Nc3c(F)cc(F)cc3Br)c3ccccc23)CC1 | i | i | i | i | i
CN(Cc1ccccc1)S(=O)(=O)c1ccc(S(=O)(=O)N(Cc2ccc(F)cc2)C2CCCC2)cc1 | i | i | -4.6* | i | i
SMILES | MrgX1 ag | MrgX1 allo act | MrgX1 antagonist | RGS4 act | RGS4 block
Cc1cccn2c(=O)c3cc(C#N)c(=NC(=O)c4ccccc4)n(Cc4ccco4)c3nc12 | i | i | -4.9* | i | i
Cc1nn(C)c(C)c1CN(Cc1nc(-c2cc(F)ccc2F)oc1C)C1CC1 | i | i | i | i | i
O=C1/C(=N/n2cnnc2)c2ccccc2N1Cc1ccccc1 | 45* | i | i | i | i
COc1ccc2[nH]c(=O)c(C(c3nnnn3CC3CCCO3)N3CCCCC3)cc2c1 (configuration not stated) | i | i | i | i | i
Cc1ccc(N2C3=C(C(=O)CC(C)(C)C3)C(c3cn(C)nc3C)C3=C2CC(C)(C)CC3=O)cc1 | i | i | -6.6* | i | i
N#C/C=C/N1CCC(Cc2ccccc2)CC1 | i | i | i | i | i
Clc1cccc(CNc2nc(-c3cccnc3)nc3ccccc23)c1 | / | / | / | -9.2* | i
Cc1n[nH]c(C)c1N=Nc1cc(Cl)ccc1Cl | i | i | -5.4* | i | i
C#CCOCCOCCOCCNc1nc(N2CCN(C(=O)[C@H](Cc3cc4ccccc4[nH]3)n3cc(C(N)CC(C)C)nn3)CC2)nc(N2CCN(C(=O)[C@H](CCC(=O)O)n3cc(C(N)[C@H](C)CC)nn3)CC2)n1 (some centres not stated) | i | 8.9* | i | i | i
CC(C)C(=O)NC(=S)Nc1ccc(S(=O)(=O)N(C)Cc2ccccc2)cc1 | i | i | i | -7* | i
Cn1c(=O)c2c(nc(N3CCCCCC3)n2CC(O)COc2ccccc2)n(C)c1=O (configuration not stated) | i | i | i | i | i
CCCNC(=O)c1ccccc1NC(=O)Nc1ccccc1C | i | i | i | / | /
O=C(Cc1ccc(NC2=NC3CS(=O)(=O)CC3S2)cc1)N1CCN(c2ccc(F)cc2)CC1 (configuration not stated) | i | i | i | i | i
Cc1nn(-c2ccccc2)c(C)c1-c1cc(C(=O)N/N=C/c2ccc(O)cc2)[nH]n1 | i | i | i | -7.1* | i
Cc1cc(C)n(CC(=O)N/N=C/c2ccc([N+](=O)[O-])s2)n1 | i | i | i | i | i
Cc1ccc(N2C(=O)C3NN=C(C(=O)OCc4ccccc4)C3C2=O)cc1 (configuration not stated) | i | i | i | i | i
CCOc1ccc(N(CC(=O)NCc2ccccc2C)S(C)(=O)=O)cc1 | i | i | i | i | i
Cc1cc2nc(-c3ccc(SCc4ccc(C#N)cc4)nc3)[nH]c2cc1C | i | i | -6.1* | i | i
CC1CCCCN1S(=O)(=O)c1cccc2nonc12 (configuration not stated) | i | i | i | i | i
CC(NC(=O)C(C)N1c2cccc3cccc(c23)S1(=O)=O)c1ccccc1 (configuration not stated) | i | i | i | i | i
CN(C(=O)Cn1nnc2ccccc2c1=O)C1CCCCC1 | i | i | i | i | i
CNCCCOc1ccc(C(C)(C)c2ccccc2)cc1 | / | / | / | i | i
O=C(NC(=S)Nc1sc2c(c1C(=O)O)CCCC2)c1ccccc1 | i | i | i | i | i
Nc1ncc(Br)cc1S(=O)(=O)NCCC(=O)N1CCN(c2ccccc2)CC1 | i | i | i | i | i

Screens (PubChem BioAssay)
